This is a sample that favours compounds with a hit; in the whole collection about 2.9% have one here.
SENP8 block-1: inhibitors of human SENP8 protease | Q96LD8 | purified SENP8, Z-RLRGG-aminoluciferin cleavage, luminescence | 330,000 tested, 1.2% active | inhibition, % at 10 µM; in the data active = inhibition above about 50%
Target sequence (Q96LD8 whole entry, looked up): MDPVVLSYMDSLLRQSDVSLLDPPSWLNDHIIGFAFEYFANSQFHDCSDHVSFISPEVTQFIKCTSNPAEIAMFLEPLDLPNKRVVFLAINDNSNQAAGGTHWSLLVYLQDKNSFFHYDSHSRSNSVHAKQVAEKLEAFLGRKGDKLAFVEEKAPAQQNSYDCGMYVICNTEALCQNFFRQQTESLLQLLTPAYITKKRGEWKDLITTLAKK
SENP1 FRET inh: blocks the human SENP1 SUMO protease catalytic domain. recombinant SENP1 catalytic domain, CyPet-SUMO1-YPet FRET cleavage. inhibition, % at 10 µM. 360,000 tested, 0.21% active. Q9P0U3;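 active = inhibition at least 30% at 10 µM, raw YFP signal under a set limit, fluorescence ratio 0.5 to 1.5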
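System: Recombinant human SENP1 catalytic domain, His6-tagged | Incubation: Enzyme reaction for 50 min at room temperature, dark | Medium: Tris pH 8 with BME, BSA, NP40 and catalase | Also added: 25 nM SUMO1 FRET substrate | Compound: 10 µM single point, 0.5% DMSO | Measured by: FRET fluorescence in CFP and YFP emission channels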
SENP6 inh: inhibitors of human SENP6 protease | 330,000 tested, 1.8% active | Q9GZR1 | inhibition, % at 10 µM | Recombinant SENP6 catalytic domain, aminoluciferin luminescence | AID 2599;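 active = inhibition above about 50% at the single tested dose, limit read from the data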
SENP7 inh: inhibitors of human SENP7 protease; Q9BQF6; recombinant SENP7, Z-RLRGG-aminoluciferin luminescence, 40 min; inhibition, % at 5 µM; 330,000 tested, 1.5% active; AID 434973;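 active = inhibition above about 50% at the single test dose, limit read from the data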
Target sequence (Q9BQF6 706-1050 limits assumed): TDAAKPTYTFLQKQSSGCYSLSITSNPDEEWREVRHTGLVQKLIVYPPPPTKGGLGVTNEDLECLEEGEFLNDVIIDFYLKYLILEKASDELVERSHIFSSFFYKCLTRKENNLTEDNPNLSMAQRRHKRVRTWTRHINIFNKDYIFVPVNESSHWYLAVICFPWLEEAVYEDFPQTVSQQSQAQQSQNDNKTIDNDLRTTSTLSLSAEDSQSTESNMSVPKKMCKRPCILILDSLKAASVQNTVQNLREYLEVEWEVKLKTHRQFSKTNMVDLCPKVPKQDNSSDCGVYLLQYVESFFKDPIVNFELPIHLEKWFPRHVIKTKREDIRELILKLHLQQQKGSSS
SENP8 block-2: inhibitors of human SENP8 protease; Q96LD8; inhibition, % at 20 µM; recombinant SENP8, Nedd8 substrate fluorescence; 360,000 tested, 0.64% active; AID 602440; in the data active = inhibition mostly above about 40%, no sharp cut-off; inactive = mostly below about 27%
HSP90 refold inh: HSP90 refolding inhibition in rabbit reticulocyte lysate. 290,000 tested, 0.91% active. AID 1789. inhibition, % at 5.6 µM. luciferase refolding luminescence, 3 h;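 active = inhibition above the screen-wide mean plus 3 SD, computed separately per campaign, cut at about 16% in these data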;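 also: inhibitors lower the luminescence because luciferase stays unfolded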
SENP8 confirm: confirmation of human SENP8 protease inhibitors; inhibition, % at 12.5 µM; Recombinant SENP8, Z-RLRGG-aminoluciferin luminescence, 60 min; shares compounds with SENP7 inh; 6,200 tested, 40% active;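 active = mean inhibition across replicates above about 50%, limit read from the data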
SENP6 conf: confirmation of human SENP6 protease inhibitors. 6,200 tested, 58% active. AID 488915. inhibition, % at 12.5 µM. recombinant SENP6, Z-RLRGG-aminoluciferin luminescence. shares compounds with SENP7 inh
SENP7 confirm: confirmation of human SENP7 protease inhibitors; shares compounds with SENP7 inh; recombinant SENP7, Z-RLRGG-aminoluciferin luminescence, 40 min; inhibition, % at 12.5 µM; 6,200 tested, 69% active
Casp3 SENP sel: selectivity test for SENP inhibitors: human caspase-3 inhibition | shares compounds with SENP7 inh | purified caspase-3, Z-DEVD-aminoluciferin luminescence, 60 min | inhibition, % at 12.5 µM | 6,200 tested, 60% active | AID 488918;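 active = mean inhibition above about 50%, limit read from the data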
Target sequence (P42574 28-227 limits assumed): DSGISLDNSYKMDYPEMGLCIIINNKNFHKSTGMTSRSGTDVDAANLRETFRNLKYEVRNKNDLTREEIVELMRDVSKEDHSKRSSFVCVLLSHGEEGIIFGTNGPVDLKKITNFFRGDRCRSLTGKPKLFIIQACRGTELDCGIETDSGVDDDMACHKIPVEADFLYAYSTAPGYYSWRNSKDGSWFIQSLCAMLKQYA
SENP luc ctr: interferes with luciferase luminescence in SENP counter-screen. 6,200 tested, 39% active. inhibition, % at 12.5 µM. AID 488919. shares compounds with SENP7 inh. Pre-incubated SENP8/Z-RLRGG-aminoluciferin, luciferase luminescence interference;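 active = mean inhibition above about 50% when retested at one dose, limit read from the data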
A number is an active result; 0 = inactive; - = no result given.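 The calls were made as follows, unless noted: active = mean inhibition above about 50% in the one-dose retest (limit read from the data); inactive = the rest.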

SMILES | SENP8 block-1 | SENP1 FRET inh | SENP6 inh | SENP7 inh | SENP8 block-2 | HSP90 refold inh | SENP8 confirm | SENP6 conf | SENP7 confirm | Casp3 SENP sel | SENP luc ctr
Cc1ccc(O)c(N=Nc2ccc(S(=O)(=O)N3CCCC3)cc2)c1 | 0 | 0 | 0 | 0 | 0 | 0 | - | - | - | - | -
Cc1ccc(C(=O)Nc2ncc(C)s2)o1 | 0 | 0 | 60 | 67 | 0 | 0 | 62 | 58 | 87 | 90 | 67
CC(=O)c1sc(NC(=O)c2ccccc2C)nc1C | 67 | 0 | 79 | 82 | 0 | 0 | 0 | 67 | 93 | 90 | 52
OC1COC(OCC2OC(OCc3ccccc3)C(O)C(O)C2O)C(O)C1O (centres undefined) | 0 | 0 | 0 | 0 | 0 | 0 | - | - | - | - | -
COc1ccc2c(=O)c3c(=O)n(Cc4ccco4)c(-c4ccco4)nc3oc2c1 | 0 | 0 | 0 | 0 | 0 | 0 | - | - | - | - | -
O=C(/C=C/Nc1ccc(Br)cn1)c1cccc(OC(F)F)c1 | 0 | 0 | 0 | 62 | 0 | - | 0 | 0 | 0 | 0 | 0
COc1ccc(NC(=O)C2(C)CCN2Cc2ccc(OC(F)(F)F)cc2)cc1OC (centres undefined) | - | 0 | - | - | 0 | - | - | - | - | - | -
Cc1ccc(/C=C2/CCc3c([nH]c4ccccc34)C2=O)cc1 | 0 | 0 | 0 | 68 | 0 | 0 | 0 | 0 | 0 | 0 | 0
CC(C)N(C(=O)N1CCN(c2ccnc3cc(Cl)ccc23)CC1)C(C)C | 0 | 0 | 0 | 0 | 0 | 0 | - | - | - | - | -
Cn1cc(S(=O)(=O)N2CCCC2)cc1C(=O)NCc1ccccc1Cl | 0 | 0 | 0 | 0 | 0 | 0 | - | - | - | - | -
O=C(Nc1nncs1)C1COc2ccccc2O1 (centres undefined) | 0 | 0 | 0 | 0 | 0 | 0 | - | - | - | - | -
Oc1ccccc1OCc1nc2ccccc2s1 | 70 | 0 | 82 | 81 | 0 | 0 | 0 | 76 | 94 | 78 | 80
CCCNc1nc(N)nc(-c2cc(Cl)ccc2OC)n1 | 0 | 0 | 0 | 0 | 0 | 0 | - | - | - | - | -
O=C(NCc1ccccc1)c1ccc(S(=O)(=O)NCc2ccco2)cc1 | 0 | 0 | 0 | 0 | 0 | 0 | - | - | - | - | -
Cc1cc(C(=O)Nc2cccc(C(=O)O)c2)c(C)o1 | 68.4 | 0 | 89.8 | 83.8 | 0 | 0 | 0 | 80.9 | 97.8 | 0 | 88.3
Cc1c(C(=O)O)cnc2cc(-c3ccc(Cl)cc3)nn12 | 82 | 0 | 91 | 82 | 0 | 0 | 89 | 88 | 100 | 93 | 87
O=C(Nc1ccc(OCc2ccccc2)cc1)c1cccs1 | 58 | 0 | 70 | 84 | 0 | 0 | 0 | 60 | 93 | 73 | 0
Nc1nc(N)nc(-c2ccc(Cl)c(Cl)c2)n1 | 0 | 0 | 56 | 59 | 0 | - | 0 | 0 | 78 | 0 | 62
O=C(Nc1sc2c(c1C(=O)O)CCCC2)c1ccc(F)cc1 | 75 | 0 | 88 | 0 | 0 | 0 | 88 | 86 | 94 | 80 | 78
O=C(COC(=O)Cc1ccc(Br)cc1)Nc1ccc(Cl)cn1 | 0 | 0 | 0 | 0 | 0 | - | - | - | - | - | -
O=C(O)CSc1nnc(-c2ccc(Cl)cc2Cl)n1Cc1ccccc1 | 0 | 0 | 0 | 0 | 0 | 0 | - | - | - | - | -
Clc1ccc(-c2cn3c(n2)-c2ccccc2C3)cc1Cl | 93 | 0 | 94 | 98 | 0 | 0 | 0 | 84 | 94 | 80 | 0
Cc1cc(Br)cc(C=Nc2ccc(N3CCOCC3)cc2)c1O | 0 | 0 | 0 | 73 | 0 | - | 0 | 0 | 0 | 0 | 0
C[C@H](O)[C@@H]1C(=O)N2CCc3ccc(N4CCN(C)CC4)cc3[C@@H]2C[C@@H]1N(C)C(=O)c1ccc(C#N)cc1 | - | 0 | - | - | 0 | - | - | - | - | - | -
COc1ccc(-c2csc(NC(=O)c3ccccc3OC)c2C(=O)O)cc1OC | 0 | 0 | 0 | 0 | 0 | 0 | - | - | - | - | -
SMILES | SENP8 block-1 | SENP1 FRET inh | SENP6 inh | SENP7 inh | SENP8 block-2 | HSP90 refold inh | SENP8 confirm | SENP6 conf | SENP7 confirm | Casp3 SENP sel | SENP luc ctr
COC(=O)c1c(-c2cccnc2)csc1NC(=O)c1ccc2c(c1)OCO2 | 73 | 0 | 72 | 95 | 0 | 0 | 0 | 0 | 0 | 0 | 0
NS(=O)(=O)c1ccc(CNC(=O)c2ccc(S(=O)(=O)NCc3ccco3)cc2)cc1 | 0 | 0 | 0 | 0 | 0 | - | - | - | - | - | -
COc1cc(O)sc1C=Nc1ccc(Cl)cc1 | 82 | 0 | 95 | 91 | 0 | 0 | 85 | 87 | 100 | 84 | 57
Cc1cc(CC(=O)O)c2oc(-c3ccoc3)cc(=O)c2c1 | 0 | - | 0 | 0 | - | - | - | - | - | - | -
CC(C)c1ccc(Nc2ncccc2C(=O)O)cc1 | 95 | 0 | 95 | 98 | 0 | 0 | 0 | 0 | 0 | 0 | 0
Clc1nc(-c2ccccn2)nc2scc(-c3ccccc3)c12 | 68 | 0 | 87 | 0 | 0 | 0 | 0 | 52 | 0 | 0 | 0
CCCCNc1c(-c2ccc(SC3CCCCC3)cc2)nc2ccccn12 | 63 | 0 | 83 | 0 | 0 | - | 0 | 0 | 0 | 0 | 0
N/C(=N\OC(=O)c1cccc2ccccc12)c1cccnc1 | 0 | 0 | 0 | 0 | 0 | 0 | - | - | - | - | -
Cc1c(C(=O)/C=C/c2cccs2)oc2ccc(F)cc12 | 0 | 0 | 52 | 0 | 0 | 0 | 0 | 0 | 0 | 0 | 0
CC1CCN(c2nc(-c3cccnc3)nc3scc(-c4ccccc4)c23)CC1 | 0 | 0 | 0 | 0 | 0 | 0 | - | - | - | - | -
COC(=O)c1sc(NC(=O)COc2cccc(C)c2)nc1C | 0 | 0 | 0 | 0 | 0 | 0 | - | - | - | - | -
Cn1nc([N+](=O)[O-])nc1N1CCOCC1 | 61 | 0 | 0 | 0 | 0 | 0 | 0 | 0 | 0 | 0 | 0
Cc1cnc(NC(=O)c2ccc3c(c2)OCCO3)s1 | 84 | 0 | 91 | 92 | 0 | - | 0 | 84 | 97 | 79 | 0
Cc1ccc(NC(=O)/C(Cl)=C/c2ccccc2)cc1C | 67.0 | 0 | 86.2 | 80.7 | 0 | 0 | 0 | 80.5 | 95.5 | 53.7 | 0
COC(=O)c1ccc(N=Nc2ccccc2)cc1 | 0 | 0 | 0 | 58.7 | 0 | 0 | 0 | 57.0 | 85.7 | 0 | 0
O=C(Oc1ccc2ccccc2c1Cl)N1CCCCCC1 | 54 | 0 | 76 | 53 | 0 | 0 | 71 | 70 | 87 | 0 | 0
C[C@H](CO)N1C[C@H](C)[C@@H](CN(C)S(=O)(=O)c2cn(C)cn2)Oc2ccc(NC(=O)NC3CCCCC3)cc2C1=O | 0 | 0 | 0 | 0 | 0 | - | - | - | - | - | -
O=C(O)c1ccc(-c2nc(-c3ccc(Cl)cc3Cl)cs2)cc1 | 0 | 0 | 60 | 0 | 0 | 0 | 0 | 0 | 0 | 0 | 0
COc1ccccc1C=NN=Cc1ccccc1OC | - | 0 | - | - | 0 | - | - | - | - | - | -

Screening results (PubChem)
